Reference: paper PMC7379967 (The Febs Journal, 2018)

Molecular target: human neutrophil proMMP‐9 (Homo sapiens, UniProt P14780)
Format: biochemical
Settings: zymography
In short: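 Neutrophil proMMP-9 was incubated with recombinant human MMP-3 catalytic domain (enzyme/substrate 1/20), either alone or with galectin-3 (proMMP-9/galectin-3 1/10). Samples were taken at 0, 0.16, 0.5, 1, 2 and 3 h. Galectins were expressed in E. coli BL21-AI and affinity-purified on α-lactose agarose. Conversion to active MMP-9 was read by gelatin zymography, with recombinant proMMP-9 standard loaded as a reference.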

Chain of human neutrophil proMMP‐9 (P14780 20-707 limits assumed): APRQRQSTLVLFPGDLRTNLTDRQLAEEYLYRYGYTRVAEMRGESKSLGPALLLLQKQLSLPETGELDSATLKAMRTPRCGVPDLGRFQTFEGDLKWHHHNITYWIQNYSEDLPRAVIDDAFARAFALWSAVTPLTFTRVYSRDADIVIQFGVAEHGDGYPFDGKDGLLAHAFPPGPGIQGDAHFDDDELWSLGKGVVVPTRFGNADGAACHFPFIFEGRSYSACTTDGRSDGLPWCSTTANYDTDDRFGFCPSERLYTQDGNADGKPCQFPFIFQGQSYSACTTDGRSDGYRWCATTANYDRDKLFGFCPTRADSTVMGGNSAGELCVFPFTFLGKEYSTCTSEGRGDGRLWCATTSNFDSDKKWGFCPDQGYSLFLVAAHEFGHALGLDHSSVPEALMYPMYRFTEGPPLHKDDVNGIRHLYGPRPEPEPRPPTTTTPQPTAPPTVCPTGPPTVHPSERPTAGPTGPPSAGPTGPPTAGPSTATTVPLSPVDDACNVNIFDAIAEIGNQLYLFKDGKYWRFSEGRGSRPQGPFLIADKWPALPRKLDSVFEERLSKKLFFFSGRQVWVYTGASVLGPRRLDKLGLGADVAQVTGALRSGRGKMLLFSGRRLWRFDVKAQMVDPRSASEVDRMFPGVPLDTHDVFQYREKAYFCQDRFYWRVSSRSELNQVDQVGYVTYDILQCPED

galectin‐3: human galectin‐3 (Met1‐Ile250) fused to C‐terminal tag SG(H)6SC, expressed in E. coli
effect on stepwise activation of neutrophil proMMP‐9 by MMP‐3 (cdMMP‐3 1/20, proMMP‐9/galectin‐3 1/10, 0-3 h, Fig. 9A): reduced | effect on activation of neutrophil proMMP‐9 by MMP‐3, overnight incubation (overnight, proMMP‐9/galectin‐3 1/10, Fig. 9B): prevented activation by MMP‐3
